These results are taken from ChEMBL document CHEMBL3400137, “Glycyrrhizic acid derivatives as influenza A/H1N1 virus inhibitors” (Bioorg Med Chem Lett, 2015).

Data set [1] is described as follows: Antiviral activity against influenza A virus (A/California/07/09(H1N1)) pdm09 infected in MDCK cells assessed as decrease in virus titer by hemagglutination assay in presence of 1% suspension of chicken erythrocytes. It counts as functional, Influenza A virus (A/California/07/2009(H1N1)). As to conditions: read-out: CD50 (the source's name). Summed up:
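MDCK cells were pre-treated for 1 h at 37 °C with serial twofold compound dilutions in MEM containing 2 mM arginine, 2 mM glutamine and 2 μg/mL trypsin, then infected. Untreated infected cells served as control. Virus yield in the supernatant was read by end-point dilution hemagglutination. ED50 was the concentration giving a two-fold drop in virus production versus control. Values are means.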

Data set [2] can be described thus: Selectivity index, CTD50 for MDCK cells to EC50 for influenza A virus (A/California/07/09(H1N1)) pdm09 infected in MDCK cells. It counts as toxicity, cell-based. The conditions noted are these: dog; for selectivity ratio: read-out: Selectivity Index; for Selectivity Index: mdck.
Another data set concerns MDCK. As to the kind of experiment: Cytotoxicity against MDCK cells assessed as reduction in cell viability after 48 hrs by MTT assay. The class given is cell-based, Canis lupus familiaris. Summed up:
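Compounds were taken from 5 mg/mL DMSO stocks and diluted twofold in MEM. They were applied to washed, serum-free MDCK monolayers (grown in MEM with 5% fetal calf serum) for 48 h at 37 °C. Cells were then PBS-washed and given 0.5 mg/mL MTT for 60 min at 37 °C in 5% CO2. Formazan was dissolved in DMSO and read at 535 nm. CTD50 was estimated from these readings. Values are means.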
A general note: Formazan colour is commonly taken as a measure of viable cells.

For `CC1(C)[C@@H](O[C@@H]2O[C@H](C(=O)O)[C@@H](O)[C@H](O)[C@H]2O[C@@H]2O[C@H](C(=O)O)[C@@H](O)[C@H](O)[C@H]2O)CC[C@]2(C)C3=CC=C4[C@@H]5C[C@@](C)(C(=O)O)CC[C@]5(C)CC[C@@]4(C)[C@]3(C)CC[C@@H]12`, in data set [1] (Influenza A virus, pdm09, MDCK), the CC50 was determined as 21.4 µM. For the same compound, in data set [2], the selectivity ratio stood at 10.
For `COC(=O)[C@H](Cc1c[nH]cn1)NC(=O)[C@H]1O[C@@H](O[C@H]2[C@H](O[C@H]3CC[C@]4(C)[C@H]5C(=O)C=C6[C@@H]7C[C@@](C)(C(=O)O)CC[C@]7(C)CC[C@@]6(C)[C@]5(C)CC[C@H]4C3(C)C)O[C@H](C(=O)N[C@@H](Cc3c[nH]cn3)C(=O)OC)[C@@H](O)[C@@H]2O)[C@H](O)[C@@H](O)[C@@H]1O`, the CC50 in data set [1] (Influenza A virus, pdm09, MDCK) came to 298 µM. Also, the selectivity ratio in data set [2] was 15.
The corresponding values for `COC(=O)[C@H](Cc1ccccc1)NC(=O)[C@H]1O[C@@H](O[C@H]2[C@H](O[C@H]3CC[C@]4(C)[C@H]5C(=O)C=C6[C@@H]7C[C@@](C)(C(=O)O)CC[C@]7(C)CC[C@@]6(C)[C@]5(C)CC[C@H]4C3(C)C)O[C@H](C(=O)N[C@@H](Cc3ccccc3)C(=O)OC)[C@@H](O)[C@@H]2O)[C@H](O)[C@@H](O)[C@@H]1O` are 262 µM and 61.
For `COC(=O)C[C@H](NC(=O)[C@H]1O[C@@H](O[C@H]2[C@H](O[C@H]3CC[C@]4(C)[C@H]5C(=O)C=C6[C@H]7C[C@@](C)(C(=O)O)CC[C@]7(C)CC[C@@]6(C)[C@]5(C)CC[C@H]4C3(C)C)O[C@H](C(=O)N[C@@H](CC(=O)OC)C(=O)O)[C@@H](O)[C@@H]2O)[C@H](O)[C@@H](O)[C@@H]1O)C(=O)O`, in data set [1] (Influenza A virus, pdm09, MDCK), the CC50 came to 58.3 µM. For the same compound, the selectivity ratio in data set [2] was found to be 12.
On the same counts, the results for `CC(N)C12CC3CC(CC(C3)C1)C2` (stereo not drawn) [RIMANTADINE] are 334 µM and 5.
On the same counts, the results for `CC1(C)[C@@H](O[C@@H]2O[C@H](C(=O)N[C@@H](CSCc3ccccc3)C(=O)O)[C@@H](O)[C@H](O)[C@H]2O[C@@H]2O[C@H](C(=O)N[C@@H](CSCc3ccccc3)C(=O)O)[C@@H](O)[C@H](O)[C@H]2O)CC[C@]2(C)[C@H]3C(=O)C=C4[C@@H]5C[C@@](C)(C(=O)O)CC[C@]5(C)CC[C@@]4(C)[C@]3(C)CC[C@@H]12` are 248 µM and 71.
On the same counts, the results for `CC1(C)[C@@H](O[C@@H]2O[C@H](C(=O)N[C@@H]3O[C@H](CO)[C@@H](O)[C@H](O)[C@H]3O)[C@@H](O)[C@H](O)[C@H]2O[C@@H]2O[C@H](C(=O)N[C@@H]3O[C@H](CO)[C@@H](O)[C@H](O)[C@H]3O)[C@@H](O)[C@H](O)[C@H]2O)CC[C@]2(C)[C@H]3C(=O)C=C4[C@@H]5C[C@@](C)(C(=O)O)CC[C@]5(C)CC[C@@]4(C)[C@]3(C)CC[C@@H]12` are 259 µM and 36.
On to `COC(=O)[C@H](Cc1ccc(O)cc1)NC(=O)[C@H]1O[C@@H](O[C@H]2[C@H](O[C@H]3CC[C@]4(C)[C@H]5C(=O)C=C6[C@@H]7C[C@@](C)(C(=O)N[C@@H](Cc8ccc(O)cc8)C(=O)OC)CC[C@]7(C)CC[C@@]6(C)[C@]5(C)CC[C@H]4C3(C)C)O[C@H](C(=O)N[C@@H](Cc3ccc(O)cc3)C(=O)OC)[C@@H](O)[C@@H]2O)[C@H](O)[C@@H](O)[C@@H]1O`, for which the CC50 in data set [1] (Influenza A virus, pdm09, MDCK) was 160 µM. The selectivity ratio in data set [2] worked out at 18.
One may read the EC50 as the concentration at which the effect is half-maximal. As for `CC1(C)[C@@H](O[C@H]2O[C@H](C(=O)O)[C@@H](O)[C@H](O)[C@H]2O[C@@H]2O[C@H](C(=O)O)[C@@H](O)[C@H](O)[C@H]2O)CC[C@]2(C)[C@H]3C(=O)C=C4[C@@H]5C[C@@](C)(C(=O)O)CC[C@]5(C)CC[C@@]4(C)[C@]3(C)CC[C@@H]12` [GLYCYRRHIZIN], in the data set with MDCK, the EC50 worked out at 365 µM. Besides, the CC50 in data set [1] was found to be 365 µM. In addition, the “Selectivity Index” value in data set [2] is reported as 1.
`CC[C@H](C)[C@H](NC(=O)[C@H]1O[C@@H](O[C@H]2[C@H](O[C@H]3CC[C@]4(C)[C@H]5C(=O)C=C6[C@@H]7C[C@@](C)(C(=O)N[C@H](C(=O)OC)[C@@H](C)CC)CC[C@]7(C)CC[C@@]6(C)[C@]5(C)CC[C@H]4C3(C)C)O[C@H](C(=O)N[C@H](C(=O)OC)[C@@H](C)CC)[C@@H](O)[C@@H]2O)[C@H](O)[C@@H](O)[C@@H]1O)C(=O)OC`: the CC50 in data set [1] (Influenza A virus, pdm09, MDCK) came to 16.4 µM. In data set [2], the selectivity ratio amounted to 6.
For the compound `COC(=O)[C@H](Cc1ccc(O)cc1)NC(=O)[C@H]1O[C@@H](O[C@H]2[C@H](O[C@H]3CC[C@]4(C)[C@H]5C(=O)C=C6[C@@H]7C[C@@](C)(C(=O)O)CC[C@]7(C)CC[C@@]6(C)[C@]5(C)CC[C@H]4C3(C)C)O[C@H](C(=O)N[C@@H](Cc3ccc(O)cc3)C(=O)OC)[C@@H](O)[C@@H]2O)[C@H](O)[C@@H](O)[C@@H]1O`, the CC50 in data set [1] (Influenza A virus, pdm09, MDCK) stood at 255 µM. Moreover, the selectivity ratio in data set [2] stood at 38.
The corresponding values for `COC(=O)[C@@]1(C)CC[C@]2(C)CC[C@]3(C)C(=CC(=O)[C@@H]4[C@@]5(C)CC[C@H](O[C@@H]6O[C@H](CO)[C@@H](O)[C@H](O)[C@H]6O[C@@H]6O[C@H](CO)[C@@H](O)[C@H](O)[C@H]6O)C(C)(C)[C@@H]5CC[C@]43C)[C@@H]2C1` are 371 µM and 5.
For `COC(=O)[C@@H](NC(=O)[C@H]1O[C@@H](O[C@H]2[C@H](O[C@H]3CC[C@]4(C)[C@H]5C(=O)C=C6[C@@H]7C[C@@](C)(C(=O)O)CC[C@]7(C)CC[C@@]6(C)[C@]5(C)CC[C@H]4C3(C)C)O[C@H](C(=O)N[C@H](C(=O)OC)C(C)C)[C@@H](O)[C@@H]2O)[C@H](O)[C@@H](O)[C@@H]1O)C(C)C`, the CC50 in data set [1] (Influenza A virus, pdm09, MDCK) came to 29.1 µM. Moreover, in data set [2], the selectivity ratio is 5.
On the same counts, the results for `COC(=O)C[C@H](NC(=O)[C@H]1O[C@@H](O[C@H]2[C@H](O[C@H]3CC[C@]4(C)[C@H]5C(=O)C=C6[C@@H]7C[C@@](C)(C(=O)O)CC[C@]7(C)CC[C@@]6(C)[C@]5(C)CC[C@H]4C3(C)C)O[C@H](C(=O)N[C@@H](CC(=O)OC)C(=O)OC)[C@@H](O)[C@@H]2O)[C@H](O)[C@@H](O)[C@@H]1O)C(=O)OC` are 37.3 µM and 1.
On the same counts, the results for `CC1(C)[C@@H](O[C@@H]2O[C@H](C(=O)N[C@@H](CCCCNC(=O)OCc3ccccc3)C(=O)O)[C@@H](O)[C@H](O)[C@H]2O[C@@H]2O[C@H](C(=O)N[C@@H](CCCCNC(=O)OCc3ccccc3)C(=O)O)[C@@H](O)[C@H](O)[C@H]2O)CC[C@]2(C)[C@H]3C(=O)C=C4[C@@H]5C[C@@](C)(C(=O)O)CC[C@]5(C)CC[C@@]4(C)[C@]3(C)CC[C@@H]12` are 155 µM and 3.
The corresponding values for `COC(=O)[C@H](Cc1ccccc1)NC(=O)[C@H]1O[C@@H](O[C@H]2[C@H](O[C@H]3CC[C@]4(C)[C@H]5C(=O)C=C6[C@@H]7C[C@@](C)(C(=O)N[C@@H](Cc8ccccc8)C(=O)OC)CC[C@]7(C)CC[C@@]6(C)[C@]5(C)CC[C@H]4C3(C)C)O[C@H](C(=O)N[C@@H](Cc3ccccc3)C(=O)OC)[C@@H](O)[C@@H]2O)[C@H](O)[C@@H](O)[C@@H]1O` are 133 µM and 28.
`COC(=O)C[C@H](NC(=O)[C@H]1O[C@@H](O[C@H]2[C@H](O[C@H]3CC[C@]4(C)[C@H]5C(=O)C=C6[C@H]7C[C@@](C)(C(=O)O)CC[C@]7(C)CC[C@@]6(C)[C@]5(C)CC[C@H]4C3(C)C)O[C@H](C(=O)N[C@@H](CC(=O)OC)C(=O)OC)[C@@H](O)[C@@H]2O)[C@H](O)[C@@H](O)[C@@H]1O)C(=O)OC`: the CC50 in data set [1] (Influenza A virus, pdm09, MDCK) came to 38 µM. Further, the selectivity ratio in data set [2] was found to be 4.
As for `CC1(C)[C@@H](OC2O[C@H](C(=O)O)[C@@H](O)[C@H](O)[C@H]2O[C@@H]2O[C@H](C(=O)O)[C@@H](O)[C@H](O)[C@H]2O)CC[C@]2(C)[C@H]3C(=O)C=C4C5C[C@@](C)(C(=O)O)CC[C@]5(C)CC[C@@]4(C)[C@]3(C)CC[C@@H]12` (single isomer, unassigned) [GLYCYRRHIZIN], the EC50 with MDCK was determined as 15.2 µM. Further, in data set [1], the CC50 is 47.5 µM. Besides, the “Selectivity Index” value in data set [2] is reported as 3.
